Converted amounts (≈) assume the structure as drawn. The source made the active and inactive calls. No cut-off for these calls is given here. Where a SMILES comes first, the peptide text is derived from it.
Tests used:
Jurkat E6.1 [1] = assay: Cytotoxicity against human Jurkat E6-1 cells after 24 hrs by cell titer blue dye assay; type: functional, cell-based
In short: (§1)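 Suspension cells (~60 000) were mixed with 2-fold peptide dilutions (0.1–100 μM final) in DMEM/2% FBS, 30 min at 37 °C, 5% CO2. ~10 000 cells per well then received Cell Titer Blue. Resorufin fluorescence (ex 530/em 590 nm) was read at 4 and 24 h; viability relative to medium-only controls; triplicate.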

Escherichia coli [2] = assay: Antibacterial activity against clinical isolate Escherichia coli by microdilution method; type: functional
In short: (§2)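 Strains subcultured at least twice on sheep blood agar and incubated 24 h before testing; inoculum made by direct suspension in saline to 0.5 McFarland turbidity. MIC determined by broth microdilution in Mueller–Hinton broth following CLSI guidelines; gentamicin run as control antibiotic.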

HL-60 [3] = assay: Cytotoxicity against human HL60 cells after 4 hrs by cell titer blue dye assay; type: functional, cell-based; in short: as §1
[4] = Toxicity in human erythrocytes assessed as induction of hemolysis up to 400 uM incubated for 30 mins by microplate reader assay; type: cell-based, Erythrocyte; settings: read-out: Activity
In short: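 Fresh human blood collected in EDTA; erythrocytes washed three times in PBS. Mixed 1:1 with 2-fold serial peptide dilutions to final 4% (v/v) cells and 0.1–400 μM peptide. Incubated 30 min at 37 °C with gentle agitation, then centrifuged; supernatant A540 measured. Percent hemolysis scaled between untreated cells and 1% Triton X-100; triplicate.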

[5] = Half life in human serum at 1 mM incubated for 24 hrs by LC-MS analysis; type: ADME, cell-free
In short: (§3)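 Human serum combined with equal volume of 1 mM aqueous peptide stock, incubated 24 h at 37 °C with gentle swirling. Aliquots taken at 0, 1, 5, 10, 30, 120, 360 and 1440 min, quenched with 15% trichloroacetic acid for 30 min at 4 °C, and centrifuged to remove serum proteins. Remaining peptide followed by LC-MS.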

Enterococcus faecalis [6] = assay: Antibacterial activity against clinical isolate Enterococcus faecalis by microdilution method; type: functional; in short: as §2
Staphylococcus aureus [7] = assay: Antibacterial activity against clinical isolate Staphylococcus aureus by microdilution method; type: functional; in short: as §2
U-937 [8] = assay: Cytotoxicity against human U937 cells after 4 hrs by cell titer blue dye assay; type: functional, cell-based; settings: for IC50: U-937, 4 h
In short: (§4)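 Tumor cells cultured in DMEM with 10% FBS, 37 °C, 5% CO2, kept at 10^5–10^6 cells/mL. About 60 000 cells mixed with 2-fold serial peptide dilutions (final 0.1–100 μM) in DMEM with 2% FBS for 30 min at 37 °C. About 10 000 treated cells per well then got Cell Titer Blue; fluorescence (ex 530, em 590 nm) read 4 and 24 h after dye addition. Viability relative to medium-only controls; triplicate.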

Pseudomonas aeruginosa [9] = assay: Antibacterial activity against Pseudomonas aeruginosa ATCC 27853 by microdilution method; type: functional; in short: as §2
[10] = Cytotoxicity against human 1BR3G cells after 4 hrs by cell titer blue dye assay; type: cell-based
In short: (§5)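 1BR3G fibroblasts grown in DMEM/10% FBS, seeded 5000 cells/well, incubated 24 h at 37 °C, then medium swapped for 2% FBS medium with 2-fold peptide dilutions (0.1–100 μM final). After 30 min, Cell Titer Blue dye was added; fluorescence (ex 530/em 590 nm) read 4 and 24 h later. Viability relative to untreated medium controls; triplicate.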

U-937 [11] = assay: Cytotoxicity against human U937 cells after 24 hrs by cell titer blue dye assay; type: functional, cell-based; in short: as §4
Staphylococcus aureus [12] = assay: Antibacterial activity against Staphylococcus aureus ATCC 29213 by microdilution method; type: functional; in short: as §2
HeLa S3 = assay: Cytotoxicity against human HeLaS3 cells after 24 hrs by cell titer blue dye assay; type: functional, cell-based; in short: as §4
Klebsiella pneumoniae = assay: Antibacterial activity against clinical isolate Klebsiella pneumoniae by microdilution method; type: functional; in short: as §2
THP-1 [13] = assay: Cytotoxicity against human THP1 cells after 24 hrs by cell titer blue dye assay; type: functional, cell-based; in short: as §4
Jurkat E6.1 [14] = assay: Cytotoxicity against human Jurkat E6-1 cells after 4 hrs by cell titer blue dye assay; type: functional, cell-based; in short: as §1
[15] = Cytotoxicity against human HeLaS3 cells after 4 hrs by cell titer blue dye assay; type: functional, cell-based; settings: HeLa S3, 4 h; in short: as §4
HL-60 [16] = assay: Cytotoxicity against human HL60 cells after 24 hrs by cell titer blue dye assay; type: functional, cell-based; in short: as §1
Escherichia coli [17] = assay: Antibacterial activity against Escherichia coli ATCC 25922 by microdilution method; type: functional; in short: as §2
Acinetobacter baumannii = assay: Antibacterial activity against clinical isolate Acinetobacter baumannii by microdilution method; type: functional
In short: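 A. baumannii clinical isolate subcultured at least twice on sheep blood agar, 24 h incubation before testing; saline suspension adjusted to 0.5 McFarland. Broth microdilution MIC in Mueller–Hinton broth per CLSI; gentamicin as control antibiotic.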

Enterococcus faecalis [18] = assay: Antibacterial activity against Enterococcus faecalis ATCC 29212 by microdilution method; type: functional; in short: as §2
[19] = Toxicity in human erythrocytes assessed as induction of hemolysis at 100 uM incubated for 30 mins by microplate reader assay; type: cell-based, Erythrocyte; settings: read-out: Activity
In short: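 Fresh human blood erythrocytes, PBS-washed, were incubated as a 4% (v/v) final suspension with peptide (0.1–400 μM final) for 30 min at 37 °C with gentle agitation. After centrifugation, hemoglobin in the supernatant was read at A540. Percent hemolysis was calculated against 1% Triton X-100 (positive) and untreated cells; triplicate.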

Streptococcus pyogenes = assay: Antibacterial activity against clinical isolate Streptococcus pyogenes by microdilution method; type: functional
In short: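 S. pyogenes isolate subcultured twice on sheep blood agar, incubated 24 h, suspended in saline to 0.5 McFarland. MIC by CLSI broth microdilution in Mueller–Hinton broth supplemented with 5% lysed horse blood; gentamicin control.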

THP-1 [20] = assay: Cytotoxicity against human THP1 cells after 4 hrs by cell titer blue dye assay; type: functional, cell-based; settings: for IC50: THP-1, 4 h; in short: as §4
Pseudomonas aeruginosa [21] = assay: Antibacterial activity against clinical isolate Pseudomonas aeruginosa by microdilution method; type: functional; in short: as §2
[22] = Cytotoxicity against human 1BR3G cells after 24 hrs by cell titer blue dye assay; type: cell-based; in short: as §5
[23] = Metabolic stability in human serum assessed as compound remaining at 1 mM after 24 hrs by LC-MS analysis; type: ADME, cell-free; settings: read-out: Stability; in short: as §3
[24] = Cytotoxicity against human 1BR3G cells assessed as reduction of cell viability at 100 uM after 24 hrs by cell titer blue dye assay; type: cell-based
In short: (§6)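 1BR3G human fibroblasts grown in DMEM with 10% FBS at 37 °C, 5% CO2; 5000 cells/well seeded for 24 h, then medium swapped for DMEM with 2% FBS holding 2-fold serial peptide dilutions (final 0.1–100 μM). After 30 min, Cell Titer Blue added; fluorescence (ex 530, em 590 nm) read 4 and 24 h after dye addition. Viability relative to 2% FBS medium-only controls; triplicate.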

[25] = Cytotoxicity against human 1BR3G cells assessed as reduction of cell viability at 100 uM after 4 hrs by cell titer blue dye assay; type: cell-based; in short: as §6
[26] = Drug degradation in human serum at 1 mM after 24 hrs by LC-MS analysis; type: ADME, cell-free; settings: read-out: Drug degradation; in short: as §3

Row | Molecule | Activity (Jurkat E6.1 [1]) | MIC (Escherichia coli [2]) [µM] | hemolysis at 0.5 h [4] [%] | half-life at 1000 µM [5] [h] | MIC (Enterococcus faecalis [6]) [µM] | MIC (Staphylococcus aureus [7]) [µM] | IC50 (U-937 [8]) [µM] | MIC (Pseudomonas aeruginosa [9]) [µM] | Activity (U-937 [11]) | MIC (Staphylococcus aureus [12]) [µM] | Activity (HeLa S3) | MIC (Klebsiella pneumoniae) [µM] | Activity (THP-1 [13]) | IC50 [15] [µM] | Activity (HL-60 [16]) | MIC (Escherichia coli [17]) [µM] | MIC (Acinetobacter baumannii) [µM] | MIC (Enterococcus faecalis [18]) [µM] | MIC (Streptococcus pyogenes) [µM] | MIC (Pseudomonas aeruginosa [21]) [µM] | further results
1 | CC[C@H](C)[C@H](NC(=O)[C@H](CCCCN)NC(=O)[C@H](CCCCN)NC(=O)[C@H](CC(C)C)NC(=O)[C@H](CCCNC(=N)N)NC(=O)[C@H](CCCCN)NC(=O)[C@H](CCCCN)NC(=O)[C@@H](NC(=O)[C@H](CO)NC(=O)[C@H](CCCCN)NC(=O)[C@H](CCCCN)NC(=O)[C@@H](NC(=O)[C@H](CCCCN)NC(=O)[C@H](CCCCN)NC(=O)[C@H](Cc1ccccc1)NC(=O)[C@H](Cc1ccccc1)NC(=O)[C@H](CCCCN)NC(=O)[C@H](CCCCN)NC(=O)[C@H](Cc1ccccc1)NC(=O)[C@H](CCCNC(=N)N)NC(=O)[C@@H](N)CCCCN)C(C)C)C(C)C)C(=O)N[C@@H](Cc1ccccc1)C(=O)N[C@@H](CCCCN)C(=O)N[C@@H](CCCCN)C(=O)N1CCC[C@H]1C(=O)N[C@@H](CCSC)C(=O)N[C@H](C(=O)N[C@H](C(=O)NCC(=O)N[C@H](C(=O)N[C@H](C(=O)N[C@H](C(=O)N1CCC[C@H]1C(=O)N[C@@H](Cc1ccccc1)C(N)=O)[C@@H](C)CC)[C@H](C)O)C(C)C)[C@@H](C)CC)C(C)C | Active | 3.8 (≈ 15.8 µg/mL) | 33 | 1.18 | 31 (≈ 129 µg/mL) | 7.7 (≈ 32 µg/mL) | < 1 | 0.24 (≈ 0.996 µg/mL) | Active | 7.7 (≈ 32 µg/mL) | Active | 1.9 (≈ 7.89 µg/mL) | Active | < 1 | Active | 0.06 (≈ 0.249 µg/mL) | 3.8 (≈ 15.8 µg/mL) | 7.7 (≈ 32 µg/mL) | 3.8 (≈ 15.8 µg/mL) | 3.8 (≈ 15.8 µg/mL) | IC50 (HL-60 [3]; HL-60, 4 h): > 12.5 µM; IC50 [10]: 6.25 µM; IC50 (Jurkat E6.1 [14]; Jurkat E6.1, 4 h): > 12.5 µM; hemolysis at 0.5 h, 100 µM [19]: 7%; IC50 (THP-1 [20]): 1.56 µM; Activity [22]: Toxic
2 | CC[C@H](C)[C@H](NC(=O)[C@H](CCCCN)NC(=O)[C@H](CCCCN)NC(=O)[C@H](CC(C)C)NC(=O)[C@H](CCCNC(=N)N)NC(=O)[C@H](CCCCN)NC(=O)[C@@H](N)CCCCN)C(=O)N[C@@H](Cc1ccccc1)C(=O)N[C@@H](CCCCN)C(=O)N[C@@H](CCCCN)C(=O)N1CCC[C@H]1C(=O)N[C@@H](CCSC)C(=O)N[C@H](C(=O)N[C@H](C(=O)NCC(=O)N[C@H](C(=O)N[C@H](C(=O)N[C@H](C(=O)N1CCC[C@H]1C(=O)N[C@@H](Cc1ccccc1)C(N)=O)[C@@H](C)CC)[C@H](C)O)C(C)C)[C@@H](C)CC)C(C)C |  | 3.4 (≈ 8.06 µg/mL) | 7 | 12.8 | 54 (≈ 128 µg/mL) | 54 (≈ 128 µg/mL) | 6.25 | 27 (≈ 64 µg/mL) | Active | 54 (≈ 128 µg/mL) | Active | 3.4 (≈ 8.06 µg/mL) | Active | 1 |  | 0.11 (≈ 0.261 µg/mL) | 1.7 (≈ 4.03 µg/mL) | 54 (≈ 128 µg/mL) | 3.4 (≈ 8.06 µg/mL) | 27 (≈ 64 µg/mL) | remaining at 24 h, 1000 µM [23]: 10%; Activity [24]: Non-toxic; Activity [25]: 20%; IC50 (THP-1 [20]): 25 µM
3 | CC(C)[C@H](NC(=O)[C@H](CO)NC(=O)[C@H](CCCCN)NC(=O)[C@H](CCCCN)NC(=O)[C@@H](NC(=O)[C@H](CCCCN)NC(=O)[C@H](CCCCN)NC(=O)[C@H](Cc1ccccc1)NC(=O)[C@H](Cc1ccccc1)NC(=O)[C@H](CCCCN)NC(=O)[C@H](CCCCN)NC(=O)[C@H](Cc1ccccc1)NC(=O)[C@H](CCCNC(=N)N)NC(=O)[C@@H](N)CCCCN)C(C)C)C(N)=O (H-KRFKKFFKKVKKSV-NH2) | inactive | 71 (≈ 128 µg/mL) | 7 | 0.35 | 71 (≈ 128 µg/mL) | 71 (≈ 128 µg/mL) |  | 71 (≈ 128 µg/mL) | inactive | 71 (≈ 128 µg/mL) | Active | 71 (≈ 128 µg/mL) | inactive | > 10 | inactive | 71 (≈ 128 µg/mL) | 71 (≈ 128 µg/mL) | 71 (≈ 128 µg/mL) | 36 (≈ 64.7 µg/mL) | 71 (≈ 128 µg/mL) | Activity [24]: Non-toxic; Activity (HL-60 [3]): inactive; Activity [25]: 20%; Activity (U-937 [8]): inactive; Activity (Jurkat E6.1 [14]): inactive; metabolised at 24 h, 1000 µM [26]: 100%; Activity (THP-1 [20]): inactive
4 | GENTAMICIN |  | 34 |  |  | 34 | 0.5 |  | 2.1 |  | 0.5 |  | 4.2 |  |  |  | 1 | 17 | 17 | 17 | 17 | 

— ChEMBL document CHEMBL3632543, “Structural Dissection of Crotalicidin, a Rattlesnake Venom Cathelicidin, Retrieves a Fragment with Antimicrobial and Antitumor Activity” (J Med Chem, 2015)
